Laboratory results from ChEMBL document CHEMBL1759885, “Syntheses of 1,2,3-triazolyl salicylamides with inhibitory activity on lipopolysaccharide-induced nitric oxide production” (Bioorg Med Chem Lett, 2011).
Active and inactive are the calls of the source. No cut-off for these calls is given here.

What was measured:
RAW264.7 [1] = assay: Inhibition of LPS-induced nitric oxide production in mouse RAW264.7 cells at 20 uM after 20 hrs by Griess reaction; format: functional; conditions: RAW264.7, 20 h
Procedure, shortened: (§1)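 RAW 264.7 cells plated at 5 × 10⁵ cells/mL, grown 24 h, then given LPS (1 µg/mL) plus compound (DMSO vehicle, final ≤0.1%) for 20 h. Supernatant nitrite measured with Griess reagent (1% sulfanilamide in 5% H₃PO₄, 0.1% N-(1-naphthyl)ethylenediamine) at 540 nm against a NaNO₂ standard curve. %inhibition = [1 − sample NO/vehicle-control NO] × 100. IC50 by nonlinear regression.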

RAW264.7 [2] = assay: Inhibition of LPS-induced nitric oxide production in mouse RAW264.7 cells after 20 hrs by Griess reaction; format: functional, cell-based; conditions: for IC50: RAW264.7, 20 h; procedure, shortened: as §1
RAW264.7 [3] = assay: Cytotoxicity against mouse RAW264.7 cells assessed as cell viability upto 15 uM after 24 hrs by MTT assay; format: cell-based; conditions: raw264.7, 24 h
Procedure, shortened: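 RAW 264.7 macrophages exposed to compound for 24 h, and viability then read by MTT assay.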

RAW264.7 [4] = assay: Inhibition of LPS-induced iNOS mRNA expression in mouse RAW264.7 cells after 4 hrs by RT-PCR; format: functional, cell-based
Procedure, shortened: (§2)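 RAW 264.7 cells stimulated with LPS (1 µg/mL) with or without several compound concentrations. Total RNA collected at 4 h and analysed for iNOS mRNA by RT-PCR. Protein collected at 16 h and analysed for iNOS by western blot, with β-actin as reference.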

RAW264.7 [5] = assay: Inhibition of LPS-induced iNOS protein expression in mouse RAW264.7 cells after 16 hrs by Western blot; format: functional, cell-based; procedure, shortened: as §2
RAW264.7 [6] = assay: Inhibition of LPS-induced iNOS protein expression in mouse RAW264.7 cells at 15 uM after 16 hrs by Western blot; format: functional, cell-based; procedure, shortened: as §2
RAW264.7 [7] = assay: Inhibition of LPS-induced iNOS mRNA expression in mouse RAW264.7 cells at 15 uM after 4 hrs by RT-PCR; format: functional, cell-based; procedure, shortened: as §2

Row | Compound | IC50 (RAW264.7 [2]) [µM] | inhibition at 20 µM (RAW264.7 [1]) [%] | other results
1 | CCCNC(=O)c1ccc(-n2cc(-c3cc(F)cc(F)c3)nn2)cc1O | > 20 | 0 | 
2 | CCCCCc1ccc(-c2cn(-c3ccc(C(=O)NCCC)c(O)c3)nn2)cc1 | > 20 | 0 | 
3 | O=C(c1cc(-n2cc(-c3cc(C(F)(F)F)cc(C(F)(F)F)c3)nn2)ccc1O)N1CCCCC1 | 12.8 | 94.1 | Activity (RAW264.7 [3]): Non-toxic; inhibition (RAW264.7 [4]): Dose-dependent effect; inhibition (RAW264.7 [5]): Dose-dependent effect; Activity (RAW264.7 [2]): Dose-dependent effect; inhibition (RAW264.7 [6]): Active; inhibition (RAW264.7 [7]): Active
4 | CCCNC(=O)c1cc(-n2cc(-c3cc(C(F)(F)F)cc(C(F)(F)F)c3)nn2)ccc1O | > 20 | 1.8 | 
5 | CCCNC(=O)c1ccc(-n2cc(-c3cc(C(F)(F)F)cc(C(F)(F)F)c3)nn2)cc1O | > 20 | 0 | 
6 | CCCCCc1ccc(-c2cn(-c3ccc(O)c(C(=O)NCCC)c3)nn2)cc1 | > 20 | 0 | 
7 | CCCNC(=O)c1ccc(-n2cc(-c3cccc(Cl)c3)nn2)cc1O | > 20 | 0 | 
8 | CCCCCCc1cn(-c2ccc(O)c(C(=O)NCCC)c2)nn1 | 19.7 | 57.9 | 
9 | CCCNC(=O)c1cc(-n2cc(CCC(C)C)nn2)ccc1O | > 20 | 22.6 | 
10 | CCCCCCc1cn(-c2ccc(O)c(C(=O)N3CCCCC3)c2)nn1 | > 20 | 4.2 | 
11 | CNC(=N)NCCC[C@H](N)C(=O)O [TILARGININE] | 19.9 |  | 
12 | CCCNC(=O)c1cc(-n2cc(-c3cc(F)cc(F)c3)nn2)ccc1O | > 20 | 0 | 
13 | CCCNC(=O)c1cc(-n2cc(-c3cccc(Cl)c3)nn2)ccc1O | > 20 | 33.8 | 
14 | CCCCCCc1cn(-c2ccc(C(=O)NCCC)c(O)c2)nn1 | > 20 | 11 | 
15 | CC(C)CCc1cn(-c2ccc(O)c(C(=O)N3CCCCC3)c2)nn1 | > 20 | 0.9 | 
16 | CCCNC(=O)c1ccc(-n2cc(CCC(C)C)nn2)cc1O | > 20 | 7.3 | 

Further lines, with some results ahead:

Row | IC50 (RAW264.7 [2]) [µM] | Compound | inhibition at 20 µM (RAW264.7 [1]) [%] | other results
17 | > 20 | O=C(c1ccc(-n2cc(-c3cccc(Cl)c3)nn2)cc1O)N1CCCCC1 | 0 | 
18 | > 20 | O=C(c1ccc(-n2cc(-c3ccccc3)nn2)cc1O)N1CCCCC1 | 0 | 
19 | > 20 | O=C(c1cc(-n2cc(-c3ccccc3)nn2)ccc1O)N1CCCCC1 | 11.8 | 
20 | > 20 | O=C(c1ccc(-n2cc(-c3cc(F)cc(F)c3)nn2)cc1O)N1CCCCC1 | 0 | 
21 | > 20 | CCCNC(=O)c1cc(-n2cc(-c3ccccc3)nn2)ccc1O | 28.6 | 
22 | > 20 | CCCCCc1ccc(-c2cn(-c3ccc(C(=O)N4CCCCC4)c(O)c3)nn2)cc1 | 0 | 
23 | > 20 | CC(C)CCc1cn(-c2ccc(C(=O)N3CCCCC3)c(O)c2)nn1 | 1.9 | 
24 | > 20 | O=C(c1cc(-n2cc(-c3cc(F)cc(F)c3)nn2)ccc1O)N1CCCCC1 | 9.1 | 
25 | > 20 | CCCNC(=O)c1ccc(-n2cc(-c3ccccc3)nn2)cc1O | 1.1 | 
26 | > 20 | O=C(c1cc(-n2cc(-c3cccc(Cl)c3)nn2)ccc1O)N1CCCCC1 | 35.4 | 
27 | > 20 | CCCCCc1ccc(-c2cn(-c3ccc(O)c(C(=O)N4CCCCC4)c3)nn2)cc1 | 18.4 | 
28 | > 20 | O=C(c1ccc(-n2cc(-c3cc(C(F)(F)F)cc(C(F)(F)F)c3)nn2)cc1O)N1CCCCC1 | 0 | 
29 | > 20 | CCCCCCc1cn(-c2ccc(C(=O)N3CCCCC3)c(O)c2)nn1 | 8.3 | 
